Bioassay records from PubChem BioAssay.
SR-BI DiI-HDL act: SR-BI HDL lipid transfer activation; CHO ldlA[mSR-BI] cells, DiI-HDL uptake fluorescence, 3 h; 100 = double the neutral-control signal; activation, % at 12.5 µM; 320,000 tested, 0.096% active; AID 504775;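 active means mean replicate activation of at least 60% and every replicate at or above 60%; inconclusive means mean or all-replicate condition met, but not both; inactive means mean below 60% and not all replicates reaching 60%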
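material = CHO ldlA[mSR-BI] cells | medium = Ham's F12 with 0.5% BSA, HEPES 25 mM, pH 7.4 | reagent = fluorescent DiI-HDL, 10 µg/mL final | compound dosing = single-point compound dose | incubation = 3 h, 37 °C | measured by = bottom-read fluorescence, 550/595 nm | measure = HDL uptake via cellular fluorescence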
XiGFP reactiv: X-chromosome reactivation activator; XiGFP mouse fibroblasts, % GFP-positive cells imaging, 3 d; cells co-treated with 5-aza-dC sensitizer; scaled so ellipticine positive control = 100%; activation, % at 7.58 µM; 360,000 tested, 0.055% active; AID 743238;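 active means mean normalized replicate activation at least 10% and every replicate at or above 10%; inconclusive means only one of the two criteria met; inactive means mean below 10% and not all replicates reach 10%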
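Material: XiGFP fibroblasts, SV40-immortalized; Buffer or medium: DMEM containing 5-aza-dC; Compound dosing: single point; Times: 3 days compound exposure.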
NSD2 inh: NSD2 (human) methyltransferase inhibition | O96028 | NSD2 peptide methylation, AlphaScreen, 120 min | inhibition, % at 12.5 µM | 310,000 tested, 0.54% active; in the data active means inhibition above about 50%
ARNT-TACC3 inh: ARNT/TACC3 interaction disruption; Q9Y6A5; AlphaScreen His-ARNT PAS-B/GST-TACC3 binding, luminescence; TACC3 fragment carries E629A point mutation; inhibition, % at 9.99 µM; 390,000 tested, 0.66% active; AID 623870;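 active means mean inhibition of replicates at least 50% and at least half of replicates each reaching 50%; inconclusive means half or more replicates reach 50% but mean below 50%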
SR-BI HDL uptake: mouse SR-BI HDL lipid transfer inhibition | Q61009 | ldlA[mSR-BI] CHO cells, DiI-HDL uptake fluorescence, 3 h | inhibition, % at 12.5 µM | 320,000 tested, 0.96% active | AID 488896;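 active means mean replicate inhibition of at least 70% and a set share of replicates each scoring 70 or more; inconclusive means meets just one of the two criteria; inactive means fails both criteria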
HGIII-sPLA2 inh: Inhibits HGIII-sPLA2 liposome hydrolysis, primary screen; Q9NZ20; QFRET BODIPY PC-A2 liposome hydrolysis, fluorescence; inhibition, % at 12.2 µM; 370,000 tested, 0.56% active;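 active means inhibition above mean plus 3 SD of compounds lying within the high and low control bounds, cut at about 19% in these data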
Target sequence (Q9NZ20 whole entry, looked up): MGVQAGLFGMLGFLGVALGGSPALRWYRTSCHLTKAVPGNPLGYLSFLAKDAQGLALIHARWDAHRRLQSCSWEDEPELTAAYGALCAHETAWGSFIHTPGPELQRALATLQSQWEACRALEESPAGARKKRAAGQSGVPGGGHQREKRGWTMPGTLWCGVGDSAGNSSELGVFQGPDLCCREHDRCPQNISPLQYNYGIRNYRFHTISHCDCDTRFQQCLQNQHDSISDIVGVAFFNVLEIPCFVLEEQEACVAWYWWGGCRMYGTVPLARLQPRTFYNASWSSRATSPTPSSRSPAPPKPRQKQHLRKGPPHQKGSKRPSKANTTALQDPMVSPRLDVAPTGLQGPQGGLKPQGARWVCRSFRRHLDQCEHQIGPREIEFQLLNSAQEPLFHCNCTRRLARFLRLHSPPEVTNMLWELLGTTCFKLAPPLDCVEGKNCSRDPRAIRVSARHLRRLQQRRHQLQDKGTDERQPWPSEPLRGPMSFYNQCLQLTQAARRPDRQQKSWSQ
Hits are given with their value; 0 = inactive; ? = inconclusive; - = not tested or not shown; + = active, no number. Most compounds without a hit are left out; they make up all but 2% or so of the library.

SMILES | SR-BI DiI-HDL act | XiGFP reactiv | NSD2 inh | ARNT-TACC3 inh | SR-BI HDL uptake | HGIII-sPLA2 inh
Cc1cccc(/C=N/NC(=O)c2cccc([N+](=O)[O-])c2)n1 | 0 | 0 | 0 | - | 0 | 0
CCCNC(=O)C[C@@H]1CC[C@@H]2[C@@H](COc3ccc(NC(=O)c4ccccc4)cc3C(=O)N2C)O1 | - | 0 | - | 0 | - | -
Cc1ccccc1OCC(=O)Nc1ccc(N2CCOCC2)cc1N1CCOCC1 | 0 | 0 | 0 | 0 | 0 | 0
Cc1[nH]c(C(=O)N/N=C/c2ccc(N(C)C)cc2)c(C)c1C(=O)N/N=C/c1ccc(N(C)C)cc1 | 0 | 0 | 0 | 0 | 87 | 0
O=C(Nc1nc(-c2ccc(Br)cc2)cs1)c1cccnc1 | 0 | 0 | 0 | 0 | 0 | 0
O=C(N/N=C/c1ccc(OC(F)F)cc1OC(F)F)c1cccc(S(=O)(=O)N2CCOCC2)c1 | 0 | 0 | 0 | 0 | 83 | 0
COc1ccc(NC(=O)Nc2ccc3c(c2)[C@H]2C[C@@H](CC(=O)NCc4ccccn4)O[C@H](CO)[C@H]2O3)cc1 | - | 0 | - | 0 | - | -
CCN(C(=O)c1ccc2c(Cl)c3c(nc2c1)CCC3)c1ccc(C)c(C)c1 | 0 | 0 | - | 0 | 86 | 0
COc1ccccc1C(=O)Nc1cccc(S(=O)(=O)N2CCCC2)c1 | 0 | 0 | 0 | 0 | 0 | 0
COc1ccc(-n2nc(C(=O)NCC(=O)Nc3cc(Cl)c(OC)cc3OC)c3ccccc3c2=O)cc1 | 0 | 0 | 0 | 0 | 84 | 0
Cc1ccc(C)n1/N=C1/NC(=O)CS1 | 0 | - | 144 | 0 | 0 | 0
CN(C)S(=O)(=O)c1ccc2c(c1)C(=O)c1cc(S(=O)(=O)N(C)C)ccc1CC2 | 0 | 0 | - | 0 | 0 | 0
Cc1cccc(NNC(=O)C(=O)NNc2cccc(C)c2)c1 | 0 | 0 | 0 | 0 | 0 | 0
COc1ccccc1Nc1nc(NCCO)nc(N2CCCC2)n1 | 0 | 0 | - | + | 0 | 0
O=C1CSC(=S)N1N=Cc1cccc2ccccc12 | 0 | 0 | - | 0 | 0 | 0
O=C(N/N=C/c1ccccc1O)C(=O)Nc1ccccn1 | 0 | 0 | 0 | 48 | 88 | 0
COc1ccc(-n2cc(CNCCc3cnc[nH]3)c(-c3cccc(F)c3)n2)cc1 | 0 | 0 | 0 | 0 | 0 | 0
CCCC(=O)NC(NC(=S)Nc1ccc(S(N)(=O)=O)cc1)C(Cl)(Cl)Cl (centres undefined) | 0 | - | 0 | 28 | 0 | 0
COc1ccc(NC(=O)CCCNC(=O)Cn2cnc3sc(C)c(C)c3c2=O)c(OC)c1 | 0 | 0 | 0 | 0 | 0 | 0
COc1ccc(OC)c(/C=C/C(=O)Nc2cccc(S(=O)(=O)NC3=NCCCCC3)c2)c1 | 0 | 0 | 0 | 0 | 0 | 0
O=C(O)CSc1cc(NS(=O)(=O)c2ccc(Cl)cc2)c2ccccc2c1O | 0 | 0 | 137 | 48 | 0 | 0
COc1ccc(-c2cc(C(=O)OCC(=O)NC3CC3)c3ccccc3n2)cc1OC | 0 | 0 | 0 | - | 72 | 0
CCN(CC)c1ccc(/C=N/NC(=O)Cc2cccs2)c(O)c1 | 0 | 0 | 0 | 32 | 0 | 0
O=C(NCCCn1ccnc1)C(=O)NCC1OCCN1S(=O)(=O)c1ccc2c(c1)OCCO2 (centres undefined) | - | 0 | - | 64 | - | 0
CN(C(=O)c1ccc2c(Cl)c3c(nc2c1)CCC3)c1ccccc1 | 0 | 0 | - | 0 | 0 | 0
SMILES | SR-BI DiI-HDL act | XiGFP reactiv | NSD2 inh | ARNT-TACC3 inh | SR-BI HDL uptake | HGIII-sPLA2 inh
COc1ccc(Cl)cc1NC(=O)CN(C)CC(=O)Nc1ccccc1N1CCOCC1 | 0 | 0 | 0 | 0 | 78 | 0
CCc1nnc(NC(=O)CCN2C(=O)c3ccccc3S2(=O)=O)s1 | 0 | - | 0 | 0 | 0 | 0
O=c1[nH]c(/C=C\c2ccc(O)c(O)c2)nc(O)c1[N+](=O)[O-] | 0 | 0 | 0 | 37 | 0 | 0
CCOc1ccc(-n2cc(C(=O)N3CCCCCC3)c3cc(OC)c(OC)cc3c2=O)cc1 | 0 | - | - | 0 | 75 | 0
CC(C)(C)OC(=O)NCCC(=O)N/N=C/c1cccc2cccnc12 | 0 | 0 | 0 | 69 | 0 | 0
Cn1c(=O)c2[nH]c(-c3ccc(S(=O)(=O)O)cc3)nc2n(C)c1=O | 0 | 23 | - | 0 | 0 | 0
C[C@@H](O)C#Cc1ccc([C@H]2[C@@H](CO)N3CCCCN(C(=O)c4ccncc4)C[C@@H]23)cc1 | - | 0 | - | 0 | - | -
COc1ccc(/C=N\NC(=O)c2cc(O)c(O)c(O)c2)cc1COc1ccc(C(=O)OCC(C)C)cc1 | 0 | 0 | 0 | 0 | 79 | 25
COC(=O)CCN(C(=O)c1ccc(OC(C)=O)cc1)c1ccccn1 | 0 | - | - | 0 | 0 | 0
COc1ccc(C(=O)NCC(=O)N/N=C/C(C)=C/c2ccco2)cc1OC | 0 | 0 | 0 | - | 85 | 0
O=C(O)CCCNc1cc(N2CCN(C(=O)c3ccco3)CC2)c2noc3c2c1C(=O)c1ccccc1-3 | 0 | 0 | 78 | 46 | 0 | 0
CCOc1ccc(C(=O)Nc2ccc(N3CCN(C(C)=O)CC3)cc2)cc1[N+](=O)[O-] | 0 | 0 | 0 | 0 | 72 | 0
C[C@H](CO)N1C[C@H](C)[C@H](CN(C)Cc2ccc(C(=O)O)cc2)Oc2cc(C#CCC3CCCC3)ccc2S1(=O)=O | - | 0 | - | 0 | - | -
CCn1nc(C(=O)Nc2nc(-c3ccccn3)cs2)c2ccccc2c1=O | 0 | 0 | 0 | 0 | 0 | 0
Cc1ccc(S(=O)(=O)Nc2cccc3ncccc23)s1 | 0 | - | - | 70 | 0 | -
O=c1cc(CN2CCN(C/C=C/c3ccccc3)CC2)c2cc(O)c(-c3ccccc3)cc2o1 | 0 | - | 0 | 0 | 0 | 0
NS(=O)(=O)c1cccc(-n2cnnn2)c1 | 0 | 40 | 0 | 0 | 0 | 0
CN(C)C(=O)[C@H]1[C@H](CO)[C@H]2Cn3c(cccc3=O)[C@@H]1N2C(=O)c1ccc(F)cc1 | - | 0 | - | 0 | - | -
Oc1ccc(Br)cc1-c1cc(-c2ccc(Cl)cc2)n[nH]1 | 0 | - | 0 | 0 | 75 | 0
CC(=O)OCC1=C(C(=O)O)N2C(=O)[C@@H](NC(=O)CSc3ccncc3)[C@H]2SC1 | 0 | 0 | 0 | 0 | 0 | 0
CC(=O)n1c(-c2ccccc2)c(CO)c2ccccc21 | 0 | 0 | - | 0 | 0 | 0
CC(Oc1ccc2c(c1)c1ccnc3c4ccccc4c(=O)n2c13)C(=O)NCCN1CCOCC1 (centres undefined) | 0 | - | - | 48 | 0 | 0
O=C(C[C@H]1CC[C@H]2[C@@H](COC[C@H](O)CN2Cc2ccccc2)O1)N[C@H]1CCN(Cc2ccccc2)C1 | - | 0 | - | 0 | - | -
CCC(C)C(NC(=O)C1CCC(C)CC1)C(=O)Nc1ccc(OC)cc1OC (centres undefined) | 0 | 0 | - | 0 | 79.0 | 0
O=C(COC(=O)/C=C/c1cccc(Cl)c1)NCCc1ccc(Cl)cc1Cl | 83 | 0 | 0 | 0 | 0 | 0
